The results in this text go back to ChEMBL document CHEMBL1154674, “Synthesis and evaluation of three 18F-labeled aminophenylbenzothiazoles as amyloid imaging agents” (J Med Chem, 2009).

Type in all cases: ADME, organism-based, Macaca mulatta
Data set [1] in a line: Drug level in normal rhesus monkey white matter assessed as standard uptake value at 96.3 MBq, iv after 2.5 mins by microPET. As to conditions: in vivo.
Data set [2] can be described thus: Drug level in normal rhesus monkey parietal cortex assessed as standard uptake value at 96.3 MBq, iv after 32.5 mins by microPET. As to conditions: in vivo.
Data set [3] is described as follows: Drug level in normal rhesus monkey frontal cortex assessed as standard uptake value at 96.3 MBq, iv after 175 mins by microPET. The conditions noted are these: in vivo.
Data set [4] can be described thus: Drug level in normal rhesus monkey frontal cortex assessed as standard uptake value at 96.3 MBq, iv after 65 mins by microPET. As to conditions: in vivo.
Data set [5] can be described thus: Drug level in normal rhesus monkey thalamus assessed as standard uptake value at 96.3 MBq, iv after 12 mins by microPET. The conditions noted are these: in vivo, 0.2 h.
The nature of data set [6]: Drug level in normal rhesus monkey pons assessed as standard uptake value at 96.3 MBq, iv after 27.5 mins by microPET. As to conditions: in vivo.
A short description of data set [7]: Drug level in normal rhesus monkey parietal cortex assessed as standard uptake value at 96.3 MBq, iv after 47.5 mins by microPET. The conditions noted are these: in vivo.
A short description of data set [8]: Drug level in normal rhesus monkey white matter assessed as standard uptake value at 96.3 MBq, iv after 8 mins by microPET. As to conditions: in vivo.
The nature of data set [9]: Drug level in normal rhesus monkey pons assessed as standard uptake value at 81.2 MBq, iv after 155 mins by microPET. As to conditions: in vivo.
The nature of data set [10]: Drug level in normal rhesus monkey thalamus assessed as standard uptake value at 81.2 MBq, iv after 145 mins by microPET. The conditions noted are these: in vivo.
A short description of data set [11]: Drug level in normal rhesus monkey cerebellum assessed as standard uptake value at 81.2 MBq, iv after 4.5 mins by microPET. As to conditions: in vivo, 0.075 h. The gist of the method:
(§1)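 One normal rhesus monkey, each tracer given iv via the vena saphena (81.2, 96.3 or 109.4 MBq), with 1 day between tracer injections. Dynamic brain μPET over 180 min used frames of 5 × 60 s, 5 × 120 s, 9 × 300 s and 12 × 600 s. Images were reconstructed by filtered back projection with a RAMP filter. Regional time-activity curves were expressed as SUV.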

Data set [12] in a line: Drug level in normal rhesus monkey pons assessed as standard uptake value at 81.2 MBq, iv after 3.5 mins by microPET. The conditions noted are these: in vivo.
The nature of data set [13]: Drug level in normal rhesus monkey thalamus assessed as standard uptake value at 81.2 MBq, iv after 57.5 mins by microPET. The conditions noted are these: in vivo.
A short description of data set [14]: Drug level in normal rhesus monkey cerebellum assessed as standard uptake value at 81.2 MBq, iv after 8 mins by microPET. As to conditions: in vivo. The method in brief:
as §1

Data set [15] is described as follows: Drug level in normal rhesus monkey pons assessed as standard uptake value at 81.2 MBq, iv after 14 mins by microPET. The conditions noted are these: in vivo.
Data set [16] in a line: Drug level in normal rhesus monkey pons assessed as standard uptake value at 81.2 MBq, iv after 12 mins by microPET. As to conditions: in vivo, 0.2 h.
The nature of data set [17]: Drug level in normal rhesus monkey parietal cortex assessed as standard uptake value at 81.2 MBq, iv after 3.5 mins by microPET. As to conditions: in vivo.
Data set [18] in a line: Drug level in normal rhesus monkey thalamus assessed as standard uptake value at 81.2 MBq, iv after 27.5 mins by microPET. The conditions noted are these: in vivo.
Data set [19] in a line: Drug level in normal rhesus monkey pons assessed as standard uptake value at 81.2 MBq, iv after 165 mins by microPET. As to conditions: in vivo, 2.75 h.
Data set [20] can be described thus: Drug level in normal rhesus monkey pons assessed as standard uptake value at 81.2 MBq, iv after 22.5 mins by microPET. As to conditions: in vivo, 0.375 h.
Data set [21] is described as follows: Drug level in normal rhesus monkey parietal cortex assessed as standard uptake value at 152.9 MBq, iv after 8 mins by microPET. As to conditions: in vivo.
Data set [22] is described as follows: Drug level in normal rhesus monkey cerebellum assessed as standard uptake value at 152.9 MBq, iv after 22.5 mins by microPET. The conditions noted are these: in vivo, 0.375 h. The method in brief:
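One normal rhesus monkey received each tracer via the vena saphena, with 1 day between injections. Dynamic μPET ran 180 min for 18F tracers (5×60 s, 5×120 s, 9×300 s, 12×600 s) and 90 min for the 11C tracer (5×60 s, 5×120 s, 9×300 s, 3×600 s). Filtered back-projection reconstruction (RAMP filter) was used. Time-activity curves were drawn to give regional SUV.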

Data set [23] is described as follows: Drug level in normal rhesus monkey pons assessed as standard uptake value at 152.9 MBq, iv after 10 mins by microPET. The conditions noted are these: in vivo.
Data set [24] is described as follows: Drug level in normal rhesus monkey thalamus assessed as standard uptake value at 152.9 MBq, iv after 42.5 mins by microPET. As to conditions: in vivo.
The nature of data set [25]: Drug level in normal rhesus monkey frontal cortex assessed as standard uptake value at 152.9 MBq, iv after 22.5 mins by microPET. The conditions noted are these: in vivo, 0.375 h. The method in brief:
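Single normal rhesus monkey; tracer given iv via the vena saphena, 1 day apart from the other tracer injections. Dynamic μPET ran 90 min (5×60 s, 5×120 s, 9×300 s, 3×600 s). Images were reconstructed by filtered back projection with a RAMP filter. Regional time-activity curves were expressed as SUV.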

Data set [26] can be described thus: Drug level in normal rhesus monkey white matter assessed as standard uptake value at 152.9 MBq, iv after 52.5 mins by microPET. As to conditions: in vivo, 0.875 h.
Data set [27] can be described thus: Drug level in normal rhesus monkey thalamus assessed as standard uptake value at 109.4 MBq, iv after 3.5 mins by microPET. As to conditions: in vivo.
Data set [28] can be described thus: Drug level in normal rhesus monkey parietal cortex assessed as standard uptake value at 109.4 MBq, iv after 111 mins by microPET. As to conditions: in vivo.
A short description of data set [29]: Drug level in normal rhesus monkey white matter assessed as standard uptake value at 109.4 MBq, iv after 1.5 mins by microPET. The conditions noted are these: in vivo, 0.025 h.
Data set [30] is described as follows: Drug level in normal rhesus monkey white matter assessed as standard uptake value at 109.4 MBq, iv after 47.5 mins by microPET. The conditions noted are these: in vivo.
Data set [31] is described as follows: Drug level in normal rhesus monkey thalamus assessed as standard uptake value at 109.4 MBq, iv after 52.5 mins by microPET. As to conditions: in vivo, 0.875 h.
The nature of data set [32]: Drug level in normal rhesus monkey frontal cortex assessed as standard uptake value at 109.4 MBq, iv after 129 mins by microPET. The conditions noted are these: in vivo, 2.15 h.
Data set [33] can be described thus: Drug level in normal rhesus monkey parietal cortex assessed as standard uptake value at 109.4 MBq, iv after 32.5 mins by microPET. As to conditions: in vivo.
The nature of data set [34]: Drug level in normal rhesus monkey cerebellum assessed as standard uptake value at 109.4 MBq, iv after 9.5 mins by microPET. The conditions noted are these: in vivo.
The nature of data set [35]: Drug level in normal rhesus monkey cerebellum assessed as standard uptake value at 109.4 MBq, iv after 12.5 mins by microPET. The conditions noted are these: in vivo.
Data set [36] in a line: Drug level in normal rhesus monkey frontal cortex assessed as standard uptake value at 109.4 MBq, iv after 63 mins by microPET. The conditions noted are these: in vivo, 1.05 h.
The nature of data set [37]: Drug level in normal rhesus monkey parietal cortex assessed as standard uptake value at 109.4 MBq, iv after 117 mins by microPET. As to conditions: in vivo, 1.95 h.
Data set [38] can be described thus: Drug level in normal rhesus monkey thalamus assessed as standard uptake value at 109.4 MBq, iv after 0.375 mins by microPET. As to conditions: in vivo, 22 s.

Regarding `CN(C)c1ccc2nc(-c3ccc([18F])cc3)sc2c1`, the SUV came out at 0.94 in data set [1]; 1.9 in [2]; 1.49 in [3]; 1.79 in data set [4]; 2.38 in [5]; 1.61 in [6]. In addition, the SUV worked out at 1.72 in [7] and 1.16 in data set [8].

Turning to `CNc1ccc2nc(-c3ccc([18F])cc3)sc2c1`, the SUV in [9] is on record as 5.431; in data set [10] it was 4.916; in [11], 2.964; in data set [12], 4.503; in [13], 5.552; in data set [14], 2.781. For the same compound, the SUV in data set [15] worked out at 4.757; in data set [16], 5.701; in data set [17], 4.897; in [18], 5.4; in data set [19], 4.946; in data set [20], 5.688.

Turning to `[11CH3]Nc1ccc(-c2nc3ccc(O)cc3s2)cc1` [PITTSBURGH COMPOUND B], the SUV in data set [21] worked out at 2.207; in data set [22], 1.502; in [23], 2.036; in [24] it was 1.223; in [25] it was 1.373; in [26], 0.937.

Regarding `Nc1ccc2nc(-c3ccc([18F])cc3)sc2c1`, the SUV is listed as 4.66 in [27]; 3.59 in [28]; 1.98 in data set [29]; 3.53 in data set [30]; 5.41 in data set [31]; 4.06 in data set [32]. Also, the SUV in data set [33] was found to be 4.8; in data set [34], 5.44; in data set [35] it was 5.33; in [36], 4.56; in data set [37], 3.51; in [38], 0.41.
